Source: ChEMBL document CHEMBL4130386, “Notch Inhibitors from Calotropis gigantea That Induce Neuronal Differentiation of Neural Stem Cells” (J Nat Prod, 2017)
Values belong to the compound of their own block, whether it stands above or below them. Active and inactive are the calls of the source. No cut-off for these calls is given here.

Tests used:
MEB5 [1] = assay: Induction of neuronal differentiation in mouse MEB5 cells assessed as increase in neurite extension length at 1 uM after 4 days by Tuj1 staining based immunofluorescence analysis relative to control; type: functional
MEB5 [2] = assay: Induction of neuronal differentiation in mouse MEB5 cells assessed as reduction in astrocytes at 1 uM after 4 days by GFAP staining based immunofluorescence analysis; type: functional, cell-based
MEB5 [3] = assay: Effect on gamma-secretase activity in mouse MEB5 cells assessed as PS1 expression at 1 uM after 24 hrs by Western blot analysis; type: cell-based
Outline: (§1)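 MEB5 mouse neural stem cells dissociated and seeded on poly-L-lysine and fibronectin/laminin-coated 6 cm dishes in proliferation medium for 12 h. Washed with NeuroCult basal medium, then compound given in differentiation medium for 24 h. Lysates analysed by Western blot (SDS-PAGE, PVDF, ECL); γ-secretase antibody sampler kit used for γ-secretase components.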

MEB5 [4] = assay: Induction of neuronal differentiation in mouse MEB5 cells assessed as number of neurons at 1 uM after 4 days by Tuj1 staining based immunofluorescence analysis (reference value: 13.3 %); type: functional
MEB5 [5] = assay: Inhibition of Wnt signaling in mouse MEB5 cells assessed as reduction in beta-catenin level up to 1 uM after 12 to 24 hrs by Western blot analysis; type: cell-based
[6] = Inhibition of recombinant mouse N-terminal FLAG-tagged Notch1 (1704 to 2531 residues) expressed in human LS174T cells assessed as reduction in doxycycline-induced NICD expression after 12 hrs by Bright-Glo luciferase reporter gene assay; type: cell-based
Outline: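 LS174T Notch cells seeded 2 × 10^4 cells/well, 12 h at 37 °C. Dox 50 ng/mL for 12 h, then Dox-free medium with samples for 12 h at 37 °C in 0.1% DMSO. Luciferase read with Bright-Glo. Viability measured in parallel by fluorometric microculture cytotoxicity assay. SD, n = 3.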

MEB5 [7] = assay: Induction of neuronal differentiation in mouse MEB5 cells assessed as neurite length at 1 uM after 4 days by Tuj1 staining based immunofluorescence analysis (reference value: 14.3 micrometer); type: functional
[8] = target: Neurogenic locus notch homolog protein 1 (Mus musculus) (UniProt Q01705); assay: Inhibition of Notch1 in mouse MEB5 cells assessed as reduction in Hes5 expression at 1 uM after 24 hrs by Western blot analysis; type: cell-based; outline: as §1
Neurogenic locus notch homolog protein 1 (Mus musculus), sequence (Q01705 whole entry, the tested form may be a part): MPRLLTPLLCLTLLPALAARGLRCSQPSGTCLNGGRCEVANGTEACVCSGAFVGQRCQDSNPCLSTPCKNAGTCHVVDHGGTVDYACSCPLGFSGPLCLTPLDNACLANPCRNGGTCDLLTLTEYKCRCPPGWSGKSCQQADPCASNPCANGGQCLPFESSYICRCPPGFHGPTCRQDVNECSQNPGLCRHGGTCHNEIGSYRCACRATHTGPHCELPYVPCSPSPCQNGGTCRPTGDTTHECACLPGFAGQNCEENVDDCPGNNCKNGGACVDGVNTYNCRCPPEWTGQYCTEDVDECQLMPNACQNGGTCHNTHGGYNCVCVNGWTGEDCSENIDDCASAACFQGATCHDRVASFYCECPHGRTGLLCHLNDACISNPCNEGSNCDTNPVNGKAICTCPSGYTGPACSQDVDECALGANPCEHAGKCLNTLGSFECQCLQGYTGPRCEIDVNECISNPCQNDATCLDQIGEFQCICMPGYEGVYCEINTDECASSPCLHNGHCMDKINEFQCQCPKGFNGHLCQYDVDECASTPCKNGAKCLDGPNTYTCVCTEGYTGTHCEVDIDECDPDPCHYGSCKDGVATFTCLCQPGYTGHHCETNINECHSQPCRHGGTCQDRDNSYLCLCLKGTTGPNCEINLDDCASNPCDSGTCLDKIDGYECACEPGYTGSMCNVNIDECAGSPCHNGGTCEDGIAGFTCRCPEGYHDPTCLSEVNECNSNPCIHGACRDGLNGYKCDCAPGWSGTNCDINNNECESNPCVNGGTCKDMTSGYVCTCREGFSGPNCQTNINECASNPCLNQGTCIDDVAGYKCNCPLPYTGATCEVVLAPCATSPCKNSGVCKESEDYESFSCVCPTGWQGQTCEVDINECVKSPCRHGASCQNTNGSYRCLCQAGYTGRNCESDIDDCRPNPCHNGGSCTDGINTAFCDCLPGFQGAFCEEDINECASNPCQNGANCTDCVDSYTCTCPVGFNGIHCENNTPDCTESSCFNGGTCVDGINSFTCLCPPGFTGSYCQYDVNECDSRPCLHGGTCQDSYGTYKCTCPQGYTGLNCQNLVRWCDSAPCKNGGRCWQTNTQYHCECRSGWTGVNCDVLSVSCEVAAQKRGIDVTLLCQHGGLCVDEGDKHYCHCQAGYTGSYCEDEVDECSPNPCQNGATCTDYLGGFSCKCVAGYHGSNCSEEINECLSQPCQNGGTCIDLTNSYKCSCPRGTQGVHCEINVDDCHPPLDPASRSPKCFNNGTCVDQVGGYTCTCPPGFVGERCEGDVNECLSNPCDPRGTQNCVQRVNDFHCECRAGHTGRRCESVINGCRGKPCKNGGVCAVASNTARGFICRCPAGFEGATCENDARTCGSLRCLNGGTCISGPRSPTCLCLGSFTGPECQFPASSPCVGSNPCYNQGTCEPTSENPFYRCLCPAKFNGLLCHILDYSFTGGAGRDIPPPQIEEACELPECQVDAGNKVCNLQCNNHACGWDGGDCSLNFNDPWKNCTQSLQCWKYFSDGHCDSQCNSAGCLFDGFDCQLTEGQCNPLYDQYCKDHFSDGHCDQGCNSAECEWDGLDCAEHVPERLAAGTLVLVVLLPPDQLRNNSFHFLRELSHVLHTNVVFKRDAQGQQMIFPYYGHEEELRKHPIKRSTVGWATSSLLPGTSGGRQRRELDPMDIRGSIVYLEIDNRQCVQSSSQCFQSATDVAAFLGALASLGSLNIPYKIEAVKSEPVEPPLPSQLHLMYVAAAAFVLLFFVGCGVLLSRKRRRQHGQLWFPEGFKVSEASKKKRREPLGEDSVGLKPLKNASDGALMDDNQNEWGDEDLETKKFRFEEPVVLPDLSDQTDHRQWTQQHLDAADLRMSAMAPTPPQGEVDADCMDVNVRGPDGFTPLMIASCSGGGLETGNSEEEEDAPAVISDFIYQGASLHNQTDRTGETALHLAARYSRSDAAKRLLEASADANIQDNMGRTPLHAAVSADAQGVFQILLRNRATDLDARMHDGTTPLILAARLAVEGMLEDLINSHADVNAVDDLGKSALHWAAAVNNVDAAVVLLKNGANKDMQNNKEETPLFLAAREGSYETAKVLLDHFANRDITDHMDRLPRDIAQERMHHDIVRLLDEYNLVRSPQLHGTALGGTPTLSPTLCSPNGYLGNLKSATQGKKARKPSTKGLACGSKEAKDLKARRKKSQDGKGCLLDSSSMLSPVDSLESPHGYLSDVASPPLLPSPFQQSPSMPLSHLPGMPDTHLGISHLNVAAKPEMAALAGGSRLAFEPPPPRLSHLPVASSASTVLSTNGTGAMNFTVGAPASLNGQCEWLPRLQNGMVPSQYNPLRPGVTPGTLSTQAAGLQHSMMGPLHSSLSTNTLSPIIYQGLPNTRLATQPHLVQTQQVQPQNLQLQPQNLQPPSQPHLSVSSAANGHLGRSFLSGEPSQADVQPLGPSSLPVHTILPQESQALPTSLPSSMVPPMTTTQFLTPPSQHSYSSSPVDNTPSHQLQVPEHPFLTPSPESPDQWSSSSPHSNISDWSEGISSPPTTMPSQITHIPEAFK

[9] = target: Gamma-secretase (Homo sapiens) (UniProt Q96BI3+Q9NZ42+Q8WW43+P49768+Q92542+P49810); assay: Effect on gamma-secretase activity in human LS174T cells harboring mouse N-terminal FLAG-tagged Notch1 (1704 to 2531 residues) after 12 hrs by Western blot analysis; type: cell-based
MEB5 [10] = assay: Effect on gamma-secretase activity in mouse MEB5 cells assessed as PS2 expression at 1 uM after 24 hrs by Western blot analysis; type: cell-based; outline: as §1
[11] = target: Neurogenic locus notch homolog protein 1 (Homo sapiens) (UniProt P46531); assay: Inhibition of doxycycline-induced recombinant mouse N-terminal FLAG-tagged Notch1 (1704 to 2531 residues) activation expressed in human LS174T cells assessed as reduction in Hes1 level at 0.1 to 1 uM after 12 hrs by Western blot analysis; type: cell-based
Neurogenic locus notch homolog protein 1 (Homo sapiens), sequence (P46531 whole entry, the tested form may be a part): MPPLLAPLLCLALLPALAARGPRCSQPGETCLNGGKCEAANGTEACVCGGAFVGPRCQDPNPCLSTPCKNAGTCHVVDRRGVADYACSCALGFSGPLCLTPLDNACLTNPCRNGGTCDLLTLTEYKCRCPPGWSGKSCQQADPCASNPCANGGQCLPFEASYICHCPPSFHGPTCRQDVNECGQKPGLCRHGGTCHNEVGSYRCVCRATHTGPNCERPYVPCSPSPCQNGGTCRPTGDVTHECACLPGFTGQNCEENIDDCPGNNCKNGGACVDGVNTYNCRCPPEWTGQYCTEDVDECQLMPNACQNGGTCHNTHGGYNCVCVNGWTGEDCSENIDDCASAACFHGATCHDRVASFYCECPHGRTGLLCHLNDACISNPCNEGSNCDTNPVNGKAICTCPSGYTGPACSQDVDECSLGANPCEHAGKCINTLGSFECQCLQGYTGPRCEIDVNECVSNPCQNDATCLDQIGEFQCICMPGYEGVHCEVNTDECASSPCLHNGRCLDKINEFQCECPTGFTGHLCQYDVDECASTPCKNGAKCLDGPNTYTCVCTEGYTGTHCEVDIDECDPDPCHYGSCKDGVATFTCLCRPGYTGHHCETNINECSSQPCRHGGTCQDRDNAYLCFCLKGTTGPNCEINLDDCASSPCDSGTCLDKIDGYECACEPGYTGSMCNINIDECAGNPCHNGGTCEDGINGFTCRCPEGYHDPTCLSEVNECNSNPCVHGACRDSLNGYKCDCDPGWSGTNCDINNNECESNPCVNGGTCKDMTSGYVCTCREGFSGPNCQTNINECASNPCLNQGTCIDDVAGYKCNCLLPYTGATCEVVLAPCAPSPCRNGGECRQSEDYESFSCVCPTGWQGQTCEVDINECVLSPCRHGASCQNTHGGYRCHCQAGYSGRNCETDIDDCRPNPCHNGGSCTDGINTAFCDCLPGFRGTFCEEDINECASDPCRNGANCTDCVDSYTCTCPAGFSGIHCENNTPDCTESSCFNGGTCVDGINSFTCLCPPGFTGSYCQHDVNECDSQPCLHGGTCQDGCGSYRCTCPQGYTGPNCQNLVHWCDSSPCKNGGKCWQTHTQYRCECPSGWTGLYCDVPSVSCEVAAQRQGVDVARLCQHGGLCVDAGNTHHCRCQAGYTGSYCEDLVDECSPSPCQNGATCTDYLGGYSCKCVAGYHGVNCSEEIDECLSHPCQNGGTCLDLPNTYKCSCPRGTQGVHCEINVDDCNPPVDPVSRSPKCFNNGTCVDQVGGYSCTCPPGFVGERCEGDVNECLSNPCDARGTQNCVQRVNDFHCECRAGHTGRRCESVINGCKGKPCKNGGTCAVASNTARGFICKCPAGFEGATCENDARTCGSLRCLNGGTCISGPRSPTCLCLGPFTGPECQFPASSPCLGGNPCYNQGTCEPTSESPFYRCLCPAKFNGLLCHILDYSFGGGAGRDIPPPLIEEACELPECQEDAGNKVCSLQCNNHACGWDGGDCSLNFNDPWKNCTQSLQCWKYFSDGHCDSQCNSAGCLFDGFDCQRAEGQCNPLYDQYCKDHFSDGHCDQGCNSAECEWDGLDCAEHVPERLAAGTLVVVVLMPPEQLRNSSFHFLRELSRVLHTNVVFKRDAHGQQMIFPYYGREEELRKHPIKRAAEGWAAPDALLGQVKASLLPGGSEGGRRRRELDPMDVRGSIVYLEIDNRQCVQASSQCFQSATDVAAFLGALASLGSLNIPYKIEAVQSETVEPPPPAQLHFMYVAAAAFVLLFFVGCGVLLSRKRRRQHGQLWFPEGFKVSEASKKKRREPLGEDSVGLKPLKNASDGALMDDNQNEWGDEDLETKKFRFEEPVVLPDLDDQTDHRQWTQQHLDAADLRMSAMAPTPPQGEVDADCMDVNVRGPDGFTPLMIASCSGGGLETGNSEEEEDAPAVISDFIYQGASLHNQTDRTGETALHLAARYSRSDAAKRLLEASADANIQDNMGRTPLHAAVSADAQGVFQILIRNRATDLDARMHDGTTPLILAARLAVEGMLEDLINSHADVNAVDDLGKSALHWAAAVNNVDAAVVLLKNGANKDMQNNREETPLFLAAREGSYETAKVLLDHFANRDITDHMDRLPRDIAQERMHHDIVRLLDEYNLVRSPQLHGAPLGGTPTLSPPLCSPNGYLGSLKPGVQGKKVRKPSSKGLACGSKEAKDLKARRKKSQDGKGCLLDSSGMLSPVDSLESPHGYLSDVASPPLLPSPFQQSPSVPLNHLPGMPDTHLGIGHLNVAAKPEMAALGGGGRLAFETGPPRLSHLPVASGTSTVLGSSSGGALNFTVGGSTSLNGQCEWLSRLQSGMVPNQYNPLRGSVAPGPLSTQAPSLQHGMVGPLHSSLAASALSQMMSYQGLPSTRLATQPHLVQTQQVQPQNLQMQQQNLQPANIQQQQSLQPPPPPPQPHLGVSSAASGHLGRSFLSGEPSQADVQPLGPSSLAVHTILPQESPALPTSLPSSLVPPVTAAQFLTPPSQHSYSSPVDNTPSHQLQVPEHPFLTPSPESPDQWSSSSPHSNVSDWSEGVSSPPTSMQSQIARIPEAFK
Outline: (§2)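 LS174T Notch cells (Tet-On LS174T, N-terminally FLAG-tagged mouse Notch1(1704-2531), stable 12×RBP-J luciferase reporter) seeded 1 × 10^6 cells per 6 cm dish for 12 h at 37 °C. Dox 50 ng/mL for 12 h, then fresh medium with compound for 12 h. Whole-cell lysates, SDS-PAGE, PVDF, ECL detection. Anti-Flag used for the Notch1 fragment; β-actin internal control.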

[12] = target: Neurogenic locus notch homolog protein 1 (Mus musculus) (UniProt Q01705); assay: Inhibition of Notch1 in mouse MEB5 cells assessed as reduction in NICD expression at 1 uM after 24 hrs by Western blot analysis; type: cell-based; outline: as §1
[13] = target: Neurogenic locus notch homolog protein 1 (Mus musculus) (UniProt Q01705); assay: Inhibition of Notch1 in mouse MEB5 cells assessed as reduction in Hes1 expression at 1 uM after 24 hrs by Western blot analysis; type: cell-based; outline: as §1
[14] = target: Neurogenic locus notch homolog protein 1 (Homo sapiens) (UniProt P46531); assay: Inhibition of doxycycline-induced recombinant mouse N-terminal FLAG-tagged Notch1 (1704 to 2531 residues) activation expressed in human LS174T cells assessed as reduction in Hes5 level at 0.1 to 1 uM after 12 hrs by Western blot analysis; type: cell-based; outline: as §2
MEB5 [15] = assay: Effect on gamma-secretase activity in mouse MEB5 cells assessed as PEN2 expression at 1 uM after 24 hrs by Western blot analysis; type: cell-based; outline: as §1
[16] = target: Neurogenic locus notch homolog protein 1 (Mus musculus) (UniProt Q01705); assay: Inhibition of Notch1 in mouse MEB5 cells assessed as reduction in NICD expression at 1 uM after 24 hrs in presence of proteasome inhibitor MG132 by Western blot analysis; type: cell-based
MEB5 [17] = assay: Effect on gamma-secretase activity in mouse MEB5 cells assessed as nicastrin expression at 1 uM after 24 hrs by Western blot analysis; type: cell-based; outline: as §1
LS174T = assay: Effect on Notch1 (1704 to 2531 residues) expression in human LS174T cells at 0.001 to 10 uM after 12 hrs by Western blot analysis; type: functional, cell-based; outline: as §2
[18] = target: Neurogenic locus notch homolog protein 1 (Mus musculus) (UniProt Q01705); assay: Inhibition of recombinant mouse Notch1-RAMIC expressed in MEB5 cells assessed as reduction in doxycycline-induced NICD expression at 10 uM after 12 hrs by Western blot analysis; type: cell-based
Outline: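 Dissociated MEB5 cells were seeded at 2 × 10^6 cells/well in 6 cm dishes coated with poly-L-lysine and fibronectin/laminin. After 12 h in proliferation medium, cells were washed with serum-free NeuroCult basal medium and treated in differentiation medium with 10 μM for 12 h. Whole-cell lysates were run on SDS-PAGE and immunoblotted for NICD, with ECL detection.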

[19] = target: Neurogenic locus notch homolog protein 1 (Mus musculus) (UniProt Q01705); assay: Inhibition of recombinant mouse Notch1-RAMIC expressed in MEB5 cells harboring TP1 assessed as luciferase activity at 10 uM after 12 hrs by Dual-Glo luciferase assay (reference value: 0.258); type: cell-based
MEB5 [20] = assay: Induction of neuronal differentiation in mouse MEB5 cells assessed as number of neurons at 10 uM after 4 days by Tuj1 staining based immunofluorescence analysis (reference value: 13.3 %); type: functional
Outline: (§3)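 MEB5 mouse neurospheres were chemically dissociated and seeded at 2 × 10^6 cells/well on coverslips coated with poly-L-lysine and fibronectin/laminin. After 12 h in proliferation medium, cells were washed with NeuroCult basal medium and treated for 4 days in differentiation medium. They were then fixed in 4% paraformaldehyde and immunostained for Tuj-1 (neurons) and GFAP (astrocytes), with TO-PRO-3 nuclear counterstain. Confocal imaging used four fields per well and three wells per condition, covering over 4000 cells and 670 neurites per sample.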

MEB5 [21] = assay: Induction of neuronal differentiation in mouse MEB5 cells assessed as increase in neurite extension length at 10 uM after 4 days by Tuj1 staining based immunofluorescence analysis relative to control; type: functional; outline: as §3
MEB5 [22] = assay: Induction of neuronal differentiation in mouse MEB5 cells assessed as reduction in astrocytes at 10 uM after 4 days by GFAP staining based immunofluorescence analysis; type: functional, cell-based; outline: as §3
MEB5 [23] = assay: Induction of neuronal differentiation in mouse MEB5 cells assessed as neurite length at 10 uM after 4 days by Tuj1 staining based immunofluorescence analysis (reference value: 14.3 micrometer); type: functional; outline: as §3

Structure (SMILES): C[C@@H]1C[C@@]2(N=CCS2)[C@]2(O)O[C@@H]3C[C@@]4(C=O)[C@@H](CC[C@@H]5[C@@H]4CC[C@]4(C)[C@@H](C6=CC(=O)OC6)CC[C@]54O)C[C@H]3O[C@@H]2O1 [USCHARIN]
Activity (MEB5 [1]): 36%
Activity (MEB5 [2]): Active
Activity (MEB5 [3]): inactive
Activity (MEB5 [4]): 20.8%
inhibition (MEB5 [5]): inactive
inhibition [6]: Dose-dependent effect
Activity (MEB5 [7]): 19.5 um
inhibition [8]: Active
Activity [9]: inactive
Activity (MEB5 [10]): inactive
inhibition [11]: Active
inhibition [12]: Active
inhibition [13]: Active
inhibition [14]: Active
Activity (MEB5 [15]): inactive
inhibition [16]: inactive
Activity (MEB5 [17]): inactive
Activity (LS174T): inactive

Structure (SMILES): C[C@@H]1C[C@@]2(N=CCS2)[C@]2(O)O[C@@H]3C[C@@]4(C=O)[C@@H](CC[C@@H]5[C@@H]4CC[C@]4(C)[C@@H](C6=CC(=O)OC6)[C@H](O)C[C@]54O)C[C@H]3O[C@@H]2O1
inhibition [6]: Dose-dependent effect

Structure (SMILES): C[C@@H]1C[C@@]2(NC(=O)CS2)[C@]2(O)O[C@@H]3C[C@@]4(C=O)[C@@H](CC[C@@H]5[C@@H]4CC[C@]4(C)[C@@H](C6=CC(=O)OC6)CC[C@]54O)C[C@H]3O[C@@H]2O1
inhibition [6]: Dose-dependent effect

inhibition [18]: Active
Activity [19]: 0.004
inhibition [11]: Active
inhibition [14]: Active
Structure (SMILES): C[C@H](NC(=O)Cc1cc(F)cc(F)c1)C(=O)N[C@H](C(=O)OC(C)(C)C)c1ccccc1
Activity (MEB5 [20]): 19.7%
Activity (MEB5 [21]): 43%
Activity (MEB5 [22]): Active
Activity (MEB5 [23]): 20.5 um

Structure (SMILES): C[C@@H]1C[C@@]2(NCCS2)[C@]2(O)O[C@@H]3C[C@@]4(C=O)[C@@H](CC[C@@H]5[C@@H]4CC[C@]4(C)[C@@H](C6=CC(=O)OC6)CC[C@]54O)C[C@H]3O[C@@H]2O1
inhibition [6]: Dose-dependent effect

Structure (SMILES): COC(=O)[C@@]1(O)C[C@@H](C)O[C@H]1O[C@@H]1C[C@@H]2CC[C@@H]3[C@H](CC[C@]4(C)[C@@H](C5=CC(=O)OC5)[C@H](O)C[C@]34O)[C@@]2(C=O)C[C@H]1O
inhibition [6]: Dose-dependent effect

Structure (SMILES): C[C@@H]1C[C@H](O)[C@]2(O)O[C@@H]3C[C@@]4(C=O)[C@@H](CC[C@@H]5[C@@H]4CC[C@]4(C)[C@@H](C6=CC(=O)OC6)CC[C@]54O)C[C@H]3O[C@@H]2O1
inhibition [6]: Dose-dependent effect
Activity [9]: inactive

Structure (SMILES): CC(=O)O[C@H]1C[C@@H](C)O[C@H]2O[C@@H]3C[C@@H]4CC[C@@H]5[C@H](CC[C@]6(C)[C@@H](C7=CC(=O)OC7)CC[C@]56O)[C@@]4(C=O)C[C@H]3O[C@]21O
inhibition [6]: Dose-dependent effect
Activity [9]: inactive

Structure (SMILES): C[C@@H]1CC(=O)[C@]2(O)O[C@@H]3C[C@@]4(C=O)[C@@H](CC[C@@H]5[C@@H]4CC[C@]4(C)[C@@H](C6=CC(=O)OC6)CC[C@]54O)C[C@H]3O[C@@H]2O1
inhibition [6]: Dose-dependent effect
